Most compounds without a hit are left out; they make up all but 2.9% or so of the library.
Runt-CBFb FRET = Runt domain-CBFb interaction inhibition. Q01196+Q13951. Cerulean-Runt/Venus-CBFb FRET ratio 530/480, 1 h. inhibition, % at 20 µM. 220,000 tested, 0.46% active. AID 1496;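 active = inhibition over about 50% at 20 µM in the single-dose screen, limit read from the data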;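 also: 0% = DMSO wells and 100% = excess unlabeled CBFb competitor control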
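Reagent – Venus-CBFb binding partner, 100 nM · Assay system – Cerulean-tagged RUNX1 Runt domain (FRET donor) fusion protein · Input – 100 nM per protein · Incubation – two 1 h room-temperature incubations shielded from light · Measured by – FRET fluorescence · Medium – Tris buffer pH 7.5 with salts and BSA · Benchmarks – unlabeled CBFb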
AI-2 QS mod = modulators of Vibrio harveyi AI-2 quorum sensing system. Vibrio harveyi JMH597 AI-2 luminescence/OD600 ratio, 9 h; stronger effect = lower value; strain lacks LuxN and CqsS sensors; 0 = neutral-control median. activity change, % at 7.5 µM. 300,000 tested, 0.4% active; in the data active = activity change below about -75%, passing the limit was not always enough; inconclusive = no clear call, values can overlap the other calls;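 also: luminescence divided by OD600 gain over 9 h not by final OD600 alone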
Wee1 stabilizer = blocks degradation of human Wee1 kinase; HeLa Luc-Wee1K328M stability, luciferase luminescence; 100% = proteasome inhibitor MG132 effect; reporter increase, % at 5 µM; 220,000 tested, 1.2% active;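 active = activation above the mean of all tested compounds plus 3 SD, set per screening run, cut at about 8.8% in these data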;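 also: cells exposed to compound for 20 h before luminescence read; 0% = DMSO alone and 100% = MG132 at 30 µM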
proKLK7 act = activators of human kallikrein-7 zymogen | P49862 | purified proKLK7, EDANS-DABCYL substrate fluorescence; 100% is mature enzyme control, 0% vehicle | activation, % at 7 µM | 370,000 tested, 0.9% active | AID 652039;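 active = activation above the mean of all tested compounds plus 3 SD, computed per campaign excluding outliers beyond control limits, cut at about 13% in these data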
Target sequence (P49862 whole entry, looked up): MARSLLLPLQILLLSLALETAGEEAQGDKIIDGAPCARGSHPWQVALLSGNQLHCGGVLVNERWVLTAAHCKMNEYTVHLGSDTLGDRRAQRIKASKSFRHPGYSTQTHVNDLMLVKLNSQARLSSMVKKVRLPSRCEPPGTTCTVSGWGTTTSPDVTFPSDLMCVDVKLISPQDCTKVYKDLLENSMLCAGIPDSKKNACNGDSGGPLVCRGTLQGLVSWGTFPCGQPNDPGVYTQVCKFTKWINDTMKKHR
Runt-SMMHC FRET = inhibitors of human RUNX1 Runt domain binding to CBFb-SMMHC; AID 1434; 220,000 tested, 0.74% active; Cerulean-Runt/Venus-CBFb-SMMHC FRET ratio 530/480, 1 h; inhibition, % at 20 µM;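 active = mean inhibition across duplicate retests at 20 µM reaching about 50%, limit read from the data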;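 also: 0% = DMSO wells and 100% = wells with excess untagged CBFb-SMMHC; inhibitors lower the FRET ratio by blocking Runt binding to CBFb-SMMHC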
RanGTP-Imp inh = disruptors of Ran-importin-beta complex formation – biochemical, FRET, CFP-Ran, YFP-importin-beta, homogeneous, primary screen; cell-free CFP-Ran/YFP-importin-beta FRET ratio; inhibition, % (no concentration beside the values); 300,000 tested, 1.1% active;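 active = more than half of the replicate wells show a fall in the fluorescence ratio signal beyond about 16%, limit read from the data, passing the limit was not always enough; inconclusive = exactly half of the replicate wells pass the set limit; inactive = fewer than half of replicates pass the limit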;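 also: 0% = DMSO wells and 100% = Ran loaded with GDP instead of GTP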
Active calls of the source: *; ? = inconclusive; · = not tested or not shown.

SMILES	Runt-CBFb FRET	AI-2 QS mod	Wee1 stabilizer	proKLK7 act	Runt-SMMHC FRET	RanGTP-Imp inh
CC(C)CNC(=O)c1coc(=O)c(Br)c1	3	15	-1	27*	3	-9
CC(C)COC(=O)C(C#N)c1nc2ccccc2nc1N1CCN(Cc2ccccc2)CC1 (configuration not stated)	27	4	1	1	53	?
CS(=O)(=O)Nc1ccccc1-c1ccc2nccn2c1	·	·	·	0	·	·
CC(C)NC(=S)N/N=C/c1c[nH]c2ccccc12	-4	25	15*	0	4	5
Cc1noc(C)c1S(=O)(=O)NCc1ccc(CN(C)C)cc1	·	·	·	0	·	·
O=C(N/N=C/c1sc(N2CCOCC2)nc1-c1ccccc1)c1ccccc1Cl	3	3	3	0	4	30*
Nc1[nH]n(-c2ccccc2)c(=O)c1N=Nc1ccc2c(c1)OCCO2	-1	-21	1	0	0	0
N#CC1=C(N)Oc2cc(N)ccc2C1c1ccc(Cl)cc1 (configuration not stated)	·	34	·	1	·	61*
Cc1ccc(O)c(C(=O)/C=C/c2ccc3c(c2)OCCCO3)c1	-3	22	9.2*	0	-6	4
CCOC(=O)c1cc(C(C)(C)C)oc1CNC(=O)c1c(C)oc2c1CCCC2	-5	-2	5	0	0	2
O=c1nc2n(Cc3ccccc3)c3ccccc3cc-2c(=O)[nH]1	63*	9	-1	8	82*	89*
Cc1noc(NS(=O)(=O)c2ccc(N3C(=O)c4ccccc4C3=O)cc2)c1C	0	8	-1	0	-10	-1
Cc1csc(SCC(=O)NCc2ccccc2)n1	0	2	2	0	5	-1
N#C/C(=C/c1ccncc1)c1nc2ccccc2s1	-16	26	-2	-3	-40	84*
NC(=O)c1c(NC(=O)C2COc3ccccc3O2)sc2c1CCN(Cc1ccccc1)C2 (configuration not stated)	110*	13	2	4	137*	-3
Cc1cc(Br)cn2c(Cc3cccc(F)c3)c(-c3ccco3)nc12	·	·	·	0	·	·
CCOC(=O)Nc1ccc(C(=O)Oc2ccccc2)c(O)c1	-2	-9	10*	3	3	?
C/C(=N\NC(=O)c1nnn(-c2nonc2N)c1CN1CCC(C)CC1)c1ccc(Br)cc1	·	·	·	0	·	·
O=C(NCCc1ccccc1Cl)[C@@H]1CCCN1C(=O)[C@@H](NC(=O)N1CCOCC1)C1CCCCC1	·	·	·	0	·	·
Cc1cccn2c(=O)c3cc(C#N)c(=NC(=O)c4cccs4)n(CC(C)C)c3nc12	39	31	0	2	88*	151*
COc1ccc(CN(C)c2ncnc3sccc23)c(OC)c1OC	·	40	·	0	·	9
Nc1sc(-c2ccccc2)n[n+]1Cc1cccc2cccnc12	3	-88*	5	0	1	?
Cc1noc(NC(=O)c2c(-c3c(Cl)cccc3Cl)noc2C)c1[N+](=O)[O-]	0	11	8.9*	0	1	5
O=C1CC(c2ccccc2)CC(O)=C1C=Nc1cccc(Cl)c1 (configuration not stated)	-1	8	9.6*	-1	-4	4
Cc1onc(-c2ccccc2)c1C(=O)Nc1cc(C(F)(F)F)ccc1N1CCOCC1	-3	-2	2	-1	1	1
SMILES	Runt-CBFb FRET	AI-2 QS mod	Wee1 stabilizer	proKLK7 act	Runt-SMMHC FRET	RanGTP-Imp inh
CCCCN1CC(COc2ccc(OC)cc2)OCCS1(=O)=O (configuration not stated)	·	·	·	0	·	·
CCCCN1CC(COCc2ccccc2)Oc2cccc(NCc3cc(OC)c(OC)c(OC)c3)c2S1(=O)=O (configuration not stated)	·	·	·	-4	·	·
Cc1ccc(Cn2c(=N)c(C(=O)NCc3ccco3)cc3c(=O)n4ccccc4nc32)cc1	29	25	-2	-5	·	114*
CCOC(=O)C(C)c1c(C(=O)c2ccc(C)nc2)c2ccccc2n1C (configuration not stated)	4	18	-2	2	52*	-1
CN(CC(=O)O)S(=O)(=O)c1cccs1	0	10	0	0	-5	-1
COc1cc(C2C=C(c3cccs3)Nc3ncnn32)cc(OC)c1OC (configuration not stated)	20	·	-2	·	93*	·
CC(C)c1ccc(NC(=O)C(c2ccc3c(c2)OCO3)N2CCC3(CC2)OCCO3)cc1 (configuration not stated)	-2	-4	4	0	-1	0
COc1ccc(OCC(=O)Nc2ccc(NC(=O)c3cccs3)c(OC)c2)cc1	1	12	0	0	3	-3
NC(=S)N/N=C/c1ccc(-c2cc(Cl)ccc2Cl)o1	16	6	-1	0	1	-3
Cc1ccccc1NC(=O)C1CCN(C2=NS(=O)(=O)c3ccccc32)CC1	·	45	10*	0	1	3
COc1cc(C2C(C#N)=C(SC)NC3=C2C(=O)CCC3)ccc1O (configuration not stated)	0	11	-3	-1	-1	3
Nc1cc(-c2ccccc2)n2c(n1)nc1ccccc12	1	19	-1	0	-1	8
COc1cc(-c2onc3ccc(Br)cc23)cc(OC)c1OC	67*	14	0	-4	111*	10
COC(=O)CSc1nc(N)c(C#N)c(-c2ccc(O)cc2)c1C#N	-1	34	2	1	1	-3
Cc1cc(-c2nc3cccnc3s2)ccc1NS(=O)(=O)c1ccc2c(c1)OCCO2	102*	2	4	-259	119*	71*
O=C(NNc1cccc(Cl)c1)c1cccnc1Cl	0	1	9.4*	1	-2	4
O=C(COC(=O)Cc1ccc(S(=O)(=O)N2CCOCC2)s1)Nc1ccccc1Cl	·	·	·	-1	·	·
Cc1ccc2[nH]c(=O)c(C(c3nnnn3CC3CCCO3)N3CCc4ccccc4C3)cc2c1 (configuration not stated)	4	5	-1	1	13	?
CCCn1c(C)nc2c(c1=O)c1nc3ccccc3nc1n2CCC1=CCCCC1	22	10	1	3	64*	1
O=C(c1ccc2c3n(nc2c1)-c1ccccc1CO3)N1CCOCC1	0	6	·	·	2	-2
Cc1cccc(N(C)S(=O)(=O)c2nnc(NC(=O)c3ccco3)s2)c1	·	30	·	0	·	176*
CCn1nc(C)cc1Nc1ccccc1	2	22	2	0	-4	37*
COc1ccc(/C=C/C(=O)Nc2cc(=O)n(C)c(=O)n2C)cc1	-2	7	9.7*	2	2	4
CCC(C)NC(=O)C1CCN(C(=O)c2ccccc2)CC1 (configuration not stated)	1	·	1	0	0	·
C[C@H](O)[C@@H]1C(=O)N2CCc3c([nH]c4cccc(-c5ccccc5)c34)[C@@H]2C[C@@H]1N(C)C(=O)c1ccccc1	·	·	·	-20	·	·
CCOC(=O)CSc1nc(=O)n2cc(C)ccc2n1	0	14	1	1	2	-2

High-throughput results deposited in PubChem BioAssay by several laboratories.
